Converted amounts (≈) assume the structure as drawn.
Assays:
[1] = species: Homo sapiens; test: Selectivity ratio of IC50 for PI3Kbeta (unknown origin) to IC50 for PI3Kdelta (unknown origin)
In short: (§1)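 Ratio of each isoform's HTRF IC50 to the PI3Kδ HTRF IC50. Enzymes were preincubated 15 min with 4-fold compound dilutions in HEPES pH 7.0, MgCl2, DTT buffer. […] PIP2 was 5 µM for δ and 8 µM for α/β/γ. 60 min reaction, then EDTA quench with GRP-1 PH domain/APC/Eu detection. Four-parameter fit.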

[2] = biological target: T1, Phosphatidylinositol 4,5-bisphosphate 3-kinase catalytic subunit delta isoform (Homo sapiens, UniProt O00329)
T1 sequence (O00329 whole entry): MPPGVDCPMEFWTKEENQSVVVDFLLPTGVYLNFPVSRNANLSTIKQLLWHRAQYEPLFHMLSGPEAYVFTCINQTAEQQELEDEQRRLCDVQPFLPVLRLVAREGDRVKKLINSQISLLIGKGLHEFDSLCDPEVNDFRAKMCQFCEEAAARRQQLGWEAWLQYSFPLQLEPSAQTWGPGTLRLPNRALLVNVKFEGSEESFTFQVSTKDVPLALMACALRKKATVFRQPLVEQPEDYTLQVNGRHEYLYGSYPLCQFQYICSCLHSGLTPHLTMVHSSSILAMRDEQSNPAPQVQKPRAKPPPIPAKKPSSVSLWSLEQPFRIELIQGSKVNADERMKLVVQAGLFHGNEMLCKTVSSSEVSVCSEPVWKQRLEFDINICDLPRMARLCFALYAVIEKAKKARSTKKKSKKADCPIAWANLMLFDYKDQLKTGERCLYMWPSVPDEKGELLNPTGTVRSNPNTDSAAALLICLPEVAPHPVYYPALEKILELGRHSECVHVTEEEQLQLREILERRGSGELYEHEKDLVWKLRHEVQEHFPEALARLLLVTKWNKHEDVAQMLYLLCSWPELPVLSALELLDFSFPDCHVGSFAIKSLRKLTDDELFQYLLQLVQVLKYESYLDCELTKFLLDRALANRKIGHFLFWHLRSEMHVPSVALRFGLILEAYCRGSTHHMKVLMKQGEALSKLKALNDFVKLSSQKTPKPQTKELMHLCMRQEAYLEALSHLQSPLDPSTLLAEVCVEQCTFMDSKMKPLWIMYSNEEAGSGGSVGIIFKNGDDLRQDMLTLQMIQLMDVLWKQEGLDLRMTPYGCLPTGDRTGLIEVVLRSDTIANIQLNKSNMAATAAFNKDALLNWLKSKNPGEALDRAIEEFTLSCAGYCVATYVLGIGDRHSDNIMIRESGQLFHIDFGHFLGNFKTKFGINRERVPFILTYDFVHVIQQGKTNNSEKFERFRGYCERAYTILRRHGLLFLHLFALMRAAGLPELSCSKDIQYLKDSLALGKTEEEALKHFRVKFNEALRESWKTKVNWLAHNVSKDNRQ

[3] = species: Homo sapiens; test: Selectivity ratio of IC50 for PI3Kalpha (unknown origin) to IC50 for PI3Kdelta (unknown origin); in short: as §1
[4] = species: Homo sapiens; test: Selectivity ratio of IC50 for PI3Kgamma (unknown origin) to IC50 for PI3Kdelta (unknown origin); in short: as §1
[5] = Clearance in human liver microsomes at 0.5 uM measured up to 30 mins by LC-MS/MS analysis; assay type: ADME, Microsome; conditions: 0.5 h
[6] = Kinetic solubility in phosphate buffered saline at pH 7.4 after 1 hr by chemiluminescent nitrogen detection method; assay type: physicochemical; conditions: read-out: Kinetic_solubility
In short: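 The sample was then filtered, and the filtrate was quantified by calibrated flow-injection chemiluminescent nitrogen detection. Standard error was ±30 µM, and the upper limit was 500 µM from the 10 mM stock.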

[7] = Clearance in rat liver microsomes at 0.5 uM measured up to 30 mins by LC-MS/MS analysis; assay type: ADME, Microsome; conditions: 0.5 h
In short: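 Rat liver microsomes (0.5 mg protein/mL) prewarmed 10 min at 37 °C, started with NADPH regeneration system. Final compound 0.5 μM. Sampled at 0, 3, 6, 12 and 30 min into acetonitrile with internal standard. Peak area ratios by LC–MS/MS fitted to log-linear decline. Clearance scaled by protein concentration, incubation volume and 52.5 mg microsomal protein/g liver.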

[8] = Volume of distribution at steady state in Sprague-Dawley rat at 3 mg/kg, po or 1 mg/kg, iv measured up to 7 hrs by LC-MS/MS analysis; assay type: ADME, organism-based; conditions: in vivo, read-out: Vdss
In short: (§2)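 Male Sprague Dawley rats, n = 2 per route, were dosed discretely at 3 mg/kg orally or 1 mg/kg intravenously. The dosing solution was DMSO/PEG200/water (5:45:50 v/v/v). Serial tail-vein blood samples were taken over 0–7 h, and parent compound was quantified by LC–MS/MS. Parameters were estimated by noncompartmental analysis.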

[9] = Oral bioavailability in Sprague-Dawley rat at 3 mg/kg measured up to 7 hrs by LC-MS/MS analysis; assay type: ADME, organism-based; conditions: in vivo; for F: 7 h; in short: as §2
[10] = AUC (0 to t) in Sprague-Dawley rat at 3 mg/kg, po measured up to 7 hrs by LC-MS/MS analysis; assay type: ADME, organism-based; set-up: dose 3 mg/kg, time < 7 hr, route oral; conditions: in vivo
In short: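 Male Sprague Dawley rats were given a single oral dose of 3 mg/kg in DMSO/PEG200/water (5:45:50 v/v/v) at 6 mL/kg, with n = 2 per route. Blood was sampled serially from the tail vein over 0–7 h. Parent compound was quantified by LC–MS/MS, and parameters were derived by noncompartmental analysis.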

[11] = biological target: T1, Phosphatidylinositol 4,5-bisphosphate 3-kinase catalytic subunit delta isoform; remark: listed apart in the source
[12] = Clearance in mouse liver microsomes at 0.5 uM measured up to 30 mins by LC-MS/MS analysis; assay type: ADME, Microsome; conditions: 0.5 h
[13] = biological target: Phosphatidylinositol 4,5-bisphosphate 3-kinase catalytic subunit delta isoform (Homo sapiens) (UniProt O00329); test: Ratio of IC50 for PI3Kdelta in human PBMC to IC50 for PI3Kdelta (unknown origin)
[14] = Half life in Sprague-Dawley rat at 1 mg/kg, iv by LC-MS/MS analysis; assay type: ADME, organism-based; conditions: in vivo
In short: (§3)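 Male Sprague Dawley rats (n = 2/route), intravenous dose as a solution in DMSO/PEG200/water (5:45:50 v/v/v) at 2 mL/kg. Serial tail-vein blood sampling over 0–7 h. LC–MS/MS quantification of parent. Noncompartmental analysis.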

[15] = biological target: Albumin (Homo sapiens, UniProt P02768); test: Binding affinity to human serum albumin by HPLC analysis; assay type: ADME; conditions: read-out: PB (converted)
[16] = biological target: Phosphatidylinositol 4,5-bisphosphate 3-kinase catalytic subunit beta isoform (Homo sapiens, UniProt P42338); test: Inhibition of PI3Kbeta (unknown origin) using PIP2 as substrate preincubated for 15 mins followed by substrate addition measured after 60 mins in presence of biotin-labeled PIP3 by HTRF assay
In short: (§4)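 HTRF kinase assay in 50 mM HEPES pH 7.0, 150 mM NaCl, 10 mM MgCl₂, 1 mM DTT. Enzyme preincubated 15 min with 4-fold serially diluted compound. […] Quenched after 60 min with EDTA plus GRP-1 PH domain/streptavidin-APC/Eu-antiGST detection, then equilibrated 60 min in the dark. Data normalized to no-compound and no-enzyme controls. IC50 from four-parameter fit.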

[17] = Lipophilicity, log D of compound at pH 7.4 by chromatographic method; assay type: physicochemical; conditions: buffer
[18] = biological target: Phosphatidylinositol 4,5-bisphosphate 3-kinase catalytic subunit alpha isoform (Homo sapiens, UniProt P42336); test: Inhibition of PI3Kalpha (unknown origin) using PIP2 as substrate preincubated for 15 mins followed by substrate addition measured after 60 mins in presence of biotin-labeled PIP3 by HTRF assay; in short: as §4
[19] = biological target: Phosphatidylinositol 4,5-bisphosphate 3-kinase catalytic subunit gamma isoform (Homo sapiens, UniProt P48736); test: Inhibition of PI3Kgamma (unknown origin) using PIP2 as substrate preincubated for 15 mins followed by substrate addition measured after 60 mins in presence of biotin-labeled PIP3 by HTRF assay; in short: as §4
[20] = Cmax in Sprague-Dawley rat at 3 mg/kg, po measured up to 7 hrs by LC-MS/MS analysis; assay type: ADME, organism-based; set-up: dose 3 mg/kg, route oral; conditions: in vivo
[21] = Clearance in Sprague-Dawley rat at 1 mg/kg, iv measured up to 7 hrs by LC-MS/MS analysis; assay type: ADME, organism-based; conditions: in vivo; in short: as §3
[22] = AUC(infinity) in Sprague-Dawley rat at 3 mg/kg, po measured up to 7 hrs by LC-MS/MS analysis; assay type: ADME, organism-based; set-up: dose 3 mg/kg, time infinity, route oral; conditions: in vivo
In short: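 Male Sprague Dawley rats (n = 2/route), oral dose in DMSO/PEG200/water (5:45:50 v/v/v) at 6 mL/kg. Serial tail-vein bleeds over 0–7 h. Parent compound quantified by LC–MS/MS. Parameters from noncompartmental analysis.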

Sequence of Albumin (P02768 whole entry, canonical isoform): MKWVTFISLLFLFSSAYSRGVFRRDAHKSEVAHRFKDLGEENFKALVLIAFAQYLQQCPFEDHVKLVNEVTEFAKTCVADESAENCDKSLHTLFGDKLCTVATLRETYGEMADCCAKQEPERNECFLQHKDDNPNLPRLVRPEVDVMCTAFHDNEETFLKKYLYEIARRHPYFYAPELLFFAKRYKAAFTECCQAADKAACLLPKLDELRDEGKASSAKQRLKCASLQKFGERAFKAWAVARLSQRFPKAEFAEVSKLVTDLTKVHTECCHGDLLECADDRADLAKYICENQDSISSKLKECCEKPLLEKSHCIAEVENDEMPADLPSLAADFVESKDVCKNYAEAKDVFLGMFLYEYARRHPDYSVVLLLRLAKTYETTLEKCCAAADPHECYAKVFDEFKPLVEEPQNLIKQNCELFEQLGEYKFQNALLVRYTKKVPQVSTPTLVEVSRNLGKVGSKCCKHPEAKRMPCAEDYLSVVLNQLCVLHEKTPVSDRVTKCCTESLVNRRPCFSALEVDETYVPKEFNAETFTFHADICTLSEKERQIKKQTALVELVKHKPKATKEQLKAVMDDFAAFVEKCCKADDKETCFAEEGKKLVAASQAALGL
Sequence of Phosphatidylinositol 4,5-bisphosphate 3-kinase catalytic subunit alpha isoform (P42336 whole entry, canonical isoform): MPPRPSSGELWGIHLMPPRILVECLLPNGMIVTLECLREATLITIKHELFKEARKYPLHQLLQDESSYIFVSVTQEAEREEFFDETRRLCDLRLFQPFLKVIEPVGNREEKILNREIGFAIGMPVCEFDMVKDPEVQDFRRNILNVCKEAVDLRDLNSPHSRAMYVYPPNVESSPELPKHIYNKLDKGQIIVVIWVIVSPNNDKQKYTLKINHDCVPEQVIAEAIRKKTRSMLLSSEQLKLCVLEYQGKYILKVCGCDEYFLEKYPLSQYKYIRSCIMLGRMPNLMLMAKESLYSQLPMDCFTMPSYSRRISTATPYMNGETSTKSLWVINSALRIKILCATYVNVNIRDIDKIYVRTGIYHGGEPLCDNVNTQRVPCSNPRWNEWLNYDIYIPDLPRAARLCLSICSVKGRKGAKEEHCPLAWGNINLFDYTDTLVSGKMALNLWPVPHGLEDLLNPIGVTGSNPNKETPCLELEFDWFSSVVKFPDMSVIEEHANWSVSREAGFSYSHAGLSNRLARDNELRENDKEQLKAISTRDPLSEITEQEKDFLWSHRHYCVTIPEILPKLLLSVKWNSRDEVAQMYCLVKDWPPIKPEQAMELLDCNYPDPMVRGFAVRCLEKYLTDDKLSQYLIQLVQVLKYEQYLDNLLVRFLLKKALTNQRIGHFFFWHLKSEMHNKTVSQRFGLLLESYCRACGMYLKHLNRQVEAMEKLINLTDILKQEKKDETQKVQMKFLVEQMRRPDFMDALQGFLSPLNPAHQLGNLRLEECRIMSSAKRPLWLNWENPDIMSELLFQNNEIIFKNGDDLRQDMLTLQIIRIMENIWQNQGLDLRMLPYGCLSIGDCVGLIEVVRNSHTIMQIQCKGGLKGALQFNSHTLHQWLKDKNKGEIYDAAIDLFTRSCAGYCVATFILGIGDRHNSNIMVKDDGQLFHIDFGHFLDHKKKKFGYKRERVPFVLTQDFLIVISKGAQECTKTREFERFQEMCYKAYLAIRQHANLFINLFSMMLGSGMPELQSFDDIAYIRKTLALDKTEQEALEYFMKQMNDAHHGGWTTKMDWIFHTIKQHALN
Sequence of Phosphatidylinositol 4,5-bisphosphate 3-kinase catalytic subunit beta isoform (P42338 whole entry, the tested form may be a part, canonical isoform): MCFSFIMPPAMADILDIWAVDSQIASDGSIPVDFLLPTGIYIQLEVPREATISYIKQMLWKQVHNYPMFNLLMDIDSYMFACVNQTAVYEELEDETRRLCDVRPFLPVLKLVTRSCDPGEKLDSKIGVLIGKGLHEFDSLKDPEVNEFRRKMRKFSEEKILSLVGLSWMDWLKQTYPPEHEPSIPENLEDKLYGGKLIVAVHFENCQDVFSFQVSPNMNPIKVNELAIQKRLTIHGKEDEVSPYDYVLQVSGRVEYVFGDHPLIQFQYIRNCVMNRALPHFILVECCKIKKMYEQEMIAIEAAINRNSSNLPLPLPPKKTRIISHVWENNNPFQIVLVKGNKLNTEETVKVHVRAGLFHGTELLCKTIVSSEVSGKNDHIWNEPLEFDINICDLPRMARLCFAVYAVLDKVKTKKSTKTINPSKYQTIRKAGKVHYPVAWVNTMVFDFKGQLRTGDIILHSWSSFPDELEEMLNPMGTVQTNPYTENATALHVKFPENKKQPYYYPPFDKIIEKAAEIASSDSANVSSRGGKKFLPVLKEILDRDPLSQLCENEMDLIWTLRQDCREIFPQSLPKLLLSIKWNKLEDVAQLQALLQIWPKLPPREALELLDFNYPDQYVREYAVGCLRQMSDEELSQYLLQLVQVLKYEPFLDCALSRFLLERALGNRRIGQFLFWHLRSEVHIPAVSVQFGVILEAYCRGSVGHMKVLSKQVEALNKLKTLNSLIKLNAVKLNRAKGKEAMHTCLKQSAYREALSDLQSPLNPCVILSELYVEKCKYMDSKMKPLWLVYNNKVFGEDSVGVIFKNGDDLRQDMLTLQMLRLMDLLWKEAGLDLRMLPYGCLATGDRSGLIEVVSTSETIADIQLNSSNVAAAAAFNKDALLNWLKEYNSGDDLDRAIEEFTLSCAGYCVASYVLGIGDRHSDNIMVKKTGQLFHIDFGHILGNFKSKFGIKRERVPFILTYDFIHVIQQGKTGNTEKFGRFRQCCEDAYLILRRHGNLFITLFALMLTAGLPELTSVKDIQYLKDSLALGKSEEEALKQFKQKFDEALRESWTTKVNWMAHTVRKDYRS
Sequence of Phosphatidylinositol 4,5-bisphosphate 3-kinase catalytic subunit gamma isoform (P48736 whole entry, canonical isoform): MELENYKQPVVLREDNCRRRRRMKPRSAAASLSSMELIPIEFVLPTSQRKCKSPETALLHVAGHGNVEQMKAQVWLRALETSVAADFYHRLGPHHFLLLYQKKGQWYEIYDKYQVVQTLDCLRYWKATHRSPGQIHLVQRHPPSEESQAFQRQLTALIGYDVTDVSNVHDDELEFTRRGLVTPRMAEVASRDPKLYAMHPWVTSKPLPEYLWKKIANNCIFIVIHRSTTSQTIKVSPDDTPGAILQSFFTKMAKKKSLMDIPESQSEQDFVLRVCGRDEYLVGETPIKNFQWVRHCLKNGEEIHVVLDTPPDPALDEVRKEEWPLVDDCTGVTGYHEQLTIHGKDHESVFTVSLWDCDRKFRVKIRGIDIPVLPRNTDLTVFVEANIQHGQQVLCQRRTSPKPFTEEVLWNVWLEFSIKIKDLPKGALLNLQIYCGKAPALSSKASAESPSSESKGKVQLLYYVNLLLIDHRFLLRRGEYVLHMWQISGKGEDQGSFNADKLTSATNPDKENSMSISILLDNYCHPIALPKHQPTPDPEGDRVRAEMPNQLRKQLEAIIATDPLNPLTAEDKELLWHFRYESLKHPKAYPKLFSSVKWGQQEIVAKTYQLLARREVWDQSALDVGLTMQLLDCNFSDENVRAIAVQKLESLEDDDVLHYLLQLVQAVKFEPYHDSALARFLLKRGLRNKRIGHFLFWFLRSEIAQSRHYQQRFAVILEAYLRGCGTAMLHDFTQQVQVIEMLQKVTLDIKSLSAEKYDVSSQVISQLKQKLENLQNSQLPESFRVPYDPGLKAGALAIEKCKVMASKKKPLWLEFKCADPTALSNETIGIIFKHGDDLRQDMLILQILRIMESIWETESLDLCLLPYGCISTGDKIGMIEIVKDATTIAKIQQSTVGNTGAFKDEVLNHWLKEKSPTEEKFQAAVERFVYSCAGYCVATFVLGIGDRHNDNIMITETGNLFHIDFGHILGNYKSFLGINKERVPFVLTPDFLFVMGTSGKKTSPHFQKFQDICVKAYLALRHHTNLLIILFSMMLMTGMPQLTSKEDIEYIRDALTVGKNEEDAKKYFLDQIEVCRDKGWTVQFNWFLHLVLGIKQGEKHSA

| Structure (SMILES) | Ratio IC50 [1] | IC50 [2] | Ratio IC50 [3] | Ratio IC50 [4] | CLH [5] | solubility kinetic at 1 h [6] | CLH [7] | Vd [8] | CLH [12] | half-life [14] | fraction unbound [15] | chromatographic logD [17] | further results |
| --- | --- | --- | --- | --- | --- | --- | --- | --- | --- | --- | --- | --- | --- |
| COc1ncc(-c2cc3c(c(NC(C)=O)c2)COC3)cc1NS(C)(=O)=O | 13 | 398 nM | 4 | 13 | – | – | – | – | – | – | – | – | – |
| COc1ncc(-c2cc3c(c(NC(=O)c4cccc(C)n4)c2)COC3)cc1NS(C)(=O)=O | 126 | 5.01 nM | 50 | 25 | < 0.5 mL/min/g | 50 µg/mL (≈ 110 µM) | 1.2 mL/min/g | 1.6 L/kg | 1.4 mL/min/g | 3.4 h | 0.07 | – | F [9]: 1.5%; AUCt [10]: 42 ng·h/mL; IC50 [11]: 200 nM; Ratio IC50 [13]: > 10 |
| COc1ncc(-c2cc(NC(=O)c3csc(C)n3)c3cn[nH]c3c2)cc1NS(C)(=O)=O | 63 | – | 63 | 16 | – | – | – | – | – | – | – | – | – |
| COc1ncc(-c2ccc3cn[nH]c3c2)cc1NS(C)(=O)=O | – | – | – | – | – | 31 µg/mL (≈ 97.4 µM) | – | – | – | – | – | 2.6 | IC50 [16]: 7940 nM; IC50 [18]: 7940 nM; IC50 [19]: 2510 nM |
| COc1ncc(-c2cc3c(c(-c4ccccn4)c2)COC3)cc1NS(C)(=O)=O | 20 | 63.1 nM | 10 | 6 | – | – | – | – | – | – | – | – | – |
| COc1ncc(-c2ccc3c(c2)COC3)cc1NS(C)(=O)=O | 2.5 | 794 nM | 5 | 4 | – | 92 µg/mL (≈ 287 µM) | – | – | – | – | – | 3.5 | IC50 [16]: 2000 nM; IC50 [18]: 3980 nM; IC50 [19]: 3160 nM |
| COc1ncc(-c2cc(-c3ncc(CN4C[C@@H](C)O[C@@H](C)C4)o3)c3cn[nH]c3c2)cc1NS(C)(=O)=O | – | – | – | – | 3.2 mL/min/g | 182 µg/mL (≈ 355 µM) | 1.9 mL/min/g | 3.5 L/kg | 5.9 mL/min/g | 2.6 h | 0.1 | 3.3 | Cmax [20]: < 2 ng/mL; clearance [21]: 50 mL/min/kg; bioavailability ([9]; Sprague-Dawley): < 2%; AUC(0-inf) ([22]; Sprague-Dawley): < 24 ng·h/mL |
| COc1ncc(-c2cc3c(c(NC(=O)c4csc(C)n4)c2)COC3)cc1NS(C)(=O)=O | 63 | 7.94 nM | 50 | 25 | – | – | – | – | – | – | – | – | – |
| COc1ncc(-c2cc3c(c(-c4nnc(C)o4)c2)COC3)cc1NS(C)(=O)=O | 13 | 20 nM | 5 | 5 | < 0.5 mL/min/g | 195 µg/mL (≈ 485 µM) | < 0.5 mL/min/g | 0.5 L/kg | 1 mL/min/g | 0.9 h | 0.1 | – | F [9]: 56%; AUC ([22]; 7 h): 1370 ng·h/mL; IC50 [11]: 200 nM; Ratio IC50 [13]: > 10 |

From ChEMBL document CHEMBL4477235, “Evolution of a Novel, Orally Bioavailable Series of PI3Kδ Inhibitors from an Inhaled Lead for the Treatment of Respiratory Disease” (J Med Chem, 2016)
